Experimental data from different studies.
Compare with care: the assays were run in different laboratories.
Target: Mitogen-activated protein kinase 8 (MAPK8, Homo sapiens, UniProt P45983)

| Compound | read-out | action | technique | concentration | endpoint | value |
| --- | --- | --- | --- | --- | --- | --- |
| COc1cc2ncnc(Nc3ccc(Oc4ccccc4)c(C)c3C)c2cc1OC | enzyme activity | inhibitor |  | 1 µM | inhibition | 2% |
| CC(=O)C1=C(C)N(c2cccc(C(F)(F)F)c2)C(=O)N[C@@H]1c1ccc(C#N)nc1 | cell-free assay |  | competition with immobilised ligand | 1 µM | remaining binding | 100% |
| COc1cc(Nc2cnc(C#N)c(O[C@H](C)CN(C)C)n2)ncc1-c1cnn(C)c1 | enzyme activity | inhibitor | radiometric | 1 µM | remaining activity | 104% |
| Cn1c(=O)n(-c2ccc(C(C)(C)C#N)cc2)c2c3cc(-c4cnc5ccccc5c4)ccc3ncc21 | enzyme activity | inhibitor |  | 10 µM | remaining activity | 105% |
| O=C1Nc2ccc(Cl)cc2C1=Cc1cc(Cl)c(O)c(Cl)c1 | cell-free assay |  |  | 0.5 µM | remaining signal | 82.8% |
| Cc1cnc(NC2CCOCC2)nc1-n1cnc(C(=O)NC(CN)c2cc(F)cc(Cl)c2)c1 (centres unmarked) | enzyme activity | inhibitor | radiometric | 1 µM | remaining activity | 56% |
| CCS(=O)(=O)c1cc2cc(C[C@](O)(CC(C)(C)c3ccc(F)cc3C(N)=O)C(F)(F)F)[nH]c2cn1 | cell-free assay |  | competition with immobilised ligand | 1 µM | remaining binding | 100% |
| COc1cc(-c2cc(-c3ccc(N4CCNCC4)cc3)cnc2C)cc(OC)c1OC | enzyme activity | inhibitor |  | 1 µM | inhibition | 2% |
| N#CC(c1ccnc(NCCc2cccnc2)n1)c1nc2ccccc2s1 (centres unmarked) | enzyme activity | inhibitor |  | 0.5 µM | remaining activity | 87.6% |
| CO[C@@H](C)c1c(Nc2ccc([C@@H](N(C)C(=O)C3CCS(=O)(=O)CC3)C(F)(F)F)cc2)cnc2cc(Cl)nn12 | cell-free assay |  | competition with immobilised ligand | 1 µM | remaining binding | 69% |
| CN1CC(Oc2cnc(C#N)cc2-c2ccn3nc(NC(=O)C4CC4)cc3c2)C1 | enzyme activity | inhibitor |  | 1 µM | inhibition | -4% |
| c1ccc(N2CCN(Cc3nc4ccccc4[nH]3)CC2)nc1 | binding |  | competition with immobilised ligand | 1 µM | remaining binding | 100% |
| Cc1ccc(C(=O)Nc2ccc(CN3CCN(C)CC3)c(C(F)(F)F)c2)cc1C#Cc1cnc2cccnn12 | enzyme activity | inhibitor |  | 23.5 nM | remaining activity | 82% |
| Cc1ccc(C(=O)NCc2ccsc2)cc1C#Cc1cn(C(C)C)c2ncnc(N)c12 | enzyme activity | inhibitor |  | 1 µM | activity vs control | 103% |
| Cn1c2c(c3ccc(Cl)c(Cl)c31)C(C#N)C1(CCNCC1)NC2=O (racemic) | thermal stability |  | DSF | 10 µM | ΔTm | 0.2 °C |
| CC(C)(C)c1nc2c(s1)c1nc(N)ncc1c1ccc(NS(=O)(=O)c3c(F)cccc3F)c(F)c12 | enzyme activity | inhibitor | radiometric | 1 µM | remaining activity | 75% |
| COc1cc(/C=C/C(=O)CC(=O)/C=C/c2ccc(O)c(OC)c2)ccc1O | enzyme activity | inhibitor |  | 1 µM | activity vs control | 99% |
| CCCOc1ccc([C@@H]2[C@@H](C(=O)O)[C@H](c3ccc4c(c3)OCO4)CN2CC(=O)Nc2c(CC)cccc2CC)cc1 | cell-free assay |  | competition with immobilised ligand | 1 µM | remaining binding | 87% |

| Compound | read-out | action | technique | concentration | endpoint | value |
| --- | --- | --- | --- | --- | --- | --- |
| Oc1cccc(-c2nc(N3CCOCC3)c3oc4ncccc4c3n2)c1 | enzyme activity | inhibitor |  | 10 µM | remaining activity | 102% |
| NS(=O)(=O)c1cc(NC(=O)C2(c3ccccc3Cl)CC2)ccc1Oc1cccc(Cl)c1 | cell-free assay |  | competition with immobilised ligand | 1 µM | remaining binding | 100% |
| CCN1CCC2(CC1)NC(=O)c1c(c3ccc(Cl)c(Cl)c3n1C)C2C#N (racemic) | thermal stability |  | DSF | 10 µM | ΔTm | 0.6 °C |
| CCN(CC)CCNC(=O)c1c(C)[nH]c(/C=C2\C(=O)Nc3ccc(F)cc32)c1C | cell-free assay |  |  | 0.5 µM | remaining signal | 91.8% |
| CNCc1ccc(-c2cc(-c3nc(-c4ccc(S(=O)(=O)C(C)C)cc4)cnc3N)on2)cc1 | enzyme activity | inhibitor |  | 2 µM | inhibition | 8% |
| CN([C@@H]1CCc2c(CC(=O)O)c3ccccc3n2C1)S(=O)(=O)c1ccc(F)cc1 | cell-free assay |  | competition with immobilised ligand | 1 µM | remaining binding | 77% |
| Cn1c2c(c3ccc(Cl)c(Cl)c31)C(C#N)C(C)(C)NC2=O (centres unmarked) | thermal stability |  | DSF | 10 µM | ΔTm | 1.3 °C |
| Cc1sc(C(=O)NC2COC2)cc1-n1cc(NC(=O)Nc2c(F)cccc2Cl)cn1 | enzyme activity | inhibitor |  | 10 µM | remaining activity | 76.3% |
| Cc1cc(NC(=O)c2cccc3cc(-c4cccc5[nH]nc(N)c45)ccc23)ccc1F | enzyme activity | inhibitor |  | 0.1 µM | activity vs control | 103% |
| CN(C)C1CCN(CC#Cc2nn(C3CCCC3)c3nc(NCc4ccccc4)ncc23)C1 (centres unmarked) | enzyme activity | inhibitor | FRET | 0.1 µM | inhibition | 1% |
| O=C(Nc1cnn(-c2csc(C(=O)NC3COC3)c2)c1)Nc1c(F)cccc1Cl | enzyme activity | inhibitor |  | 5 µM | remaining activity | 49.1% |
| Nc1nc(NC2CCCCC2)sc1C(=O)c1ccccc1 | enzyme activity | inhibitor |  | 10 µM | remaining activity | 60% |
| FC(F)(F)Oc1cccc(-c2cnc3ccc(-c4ccncc4)nn23)c1 | enzyme activity | inhibitor | radiometric | 1 µM | activity vs control | 91% |
| Cn1c2c(c3ccc(Cl)c(Cl)c31)C(C#N)C1(CCOCC1)NC2=O (centres unmarked) | thermal stability |  | DSF | 10 µM | ΔTm | -0.1 °C |
| CSc1nc(C)c(-c2ccnc(Nc3ccc(N4CCOCC4)cc3)c2)[nH]1 | enzyme activity | inhibitor |  | 10 µM | inhibition | 88.6% |
| CC(C)(O)c1cncc(-c2nc3ccc(F)cc3n2C2CC2)c1 | cell-free assay |  | competition with immobilised ligand | 1 µM | remaining binding | 100% |
| CC1(C)NC(=O)c2[nH]c3c(Cl)c(Cl)ccc3c2C1C#N (centres unmarked) | thermal stability |  | DSF | 10 µM | ΔTm | 0.8 °C |
